{"data": "Measurements pooled from the literature"}
{"SMILES": "Cc1c(C(=O)NN2CCCC(O)C2)nc(-c2ccc(Cl)cc2Cl)n1-c1ccc(OS(=O)(=O)CCC(F)(F)F)cc1 (stereo not drawn)", "assay": "shake flask", "system": "aqueous buffer", "setting": "pH 7.4", "endpoint": "logD", "value": 3.8}
{"SMILES": "c1ccc(-c2nc(N3CCc4ncccc4C3)c3ccccc3n2)nc1", "assay": "metabolic stability", "system": "human, liver microsomes", "endpoint": "microsomal CLint", "value": "71 µL/min/mg"}
{"SMILES": "COc1ccc2nc(-c3cc(N(C)C)ccn3)c(N(C)c3ccc(F)cc3)n2c1", "assay": "metabolic stability", "system": "rat, hepatocytes", "endpoint": "hepatocyte CLint", "value": "> 300 µL/min/10⁶ cells"}
{"SMILES": "OC[C@H]1O[C@@H](c2ccc(Cl)c(Cc3ccc(O[C@H]4CCOC4)cc3)c2)[C@H](O)[C@@H](O)[C@@H]1O", "system": "human, urine", "setting": "oral, 100 mg, single dose", "endpoint": "renal clearance", "value": "15 mL/min"}
{"SMILES": "CC(C)CN(C[C@@H](O)[C@H](Cc1ccccc1)NC(=O)O[C@H]1CO[C@H]2OCC[C@H]21)S(=O)(=O)c1ccc(N)cc1", "assay": "shake flask", "system": "PBS", "setting": "pH 3", "endpoint": "logD", "value": 2.98}
{"SMILES": "Cc1cccc(N2CCN(c3nc(-c4ccccn4)nc4ccccc34)CC2)n1", "assay": "metabolic stability", "system": "human, liver microsomes", "endpoint": "microsomal CLint", "value": "165 µL/min/mg"}
{"SMILES": "c1cnc2ccc(Nc3nc(NC4CC4)c4nc[nH]c4n3)cc2c1", "system": "human, plasma", "setting": "oral, 200 mg/m², patients", "endpoint": "CL/F", "value": "80.9 L/h"}
{"SMILES": "CCNCCCNC/C=C\\CNCCCNCC", "system": "human, plasma", "setting": "intravenous, 100 mg, patients, infusion", "endpoint": "clearance", "value": "5510 mL/min"}
{"SMILES": "Cn1nccc1-c1nc(N2CCC(c3ccccn3)C2)c2ccccc2n1 (stereo not drawn)", "assay": "metabolic stability", "system": "human, liver microsomes", "endpoint": "microsomal CLint", "value": "59 µL/min/mg"}
{"SMILES": "CCCN(c1ccc(F)cc1)c1c(-c2ccccn2)nc2ccccn12", "assay": "metabolic stability", "system": "rat, hepatocytes", "endpoint": "hepatocyte CLint", "value": "110 µL/min/10⁶ cells"}
{"SMILES": "c1ccc(C2CCN(c3nc(-c4ccn[nH]4)nc4ccccc34)C2)nc1 (stereo not drawn)", "assay": "metabolic stability", "system": "human, liver microsomes", "endpoint": "microsomal CLint", "value": "46 µL/min/mg"}
{"SMILES": "C[C@H](C(=O)N[C@@H]1COc2ccccc2[C@H]1S(C)(=O)=O)c1ccc(F)cc1", "assay": "metabolic stability", "system": "rat, liver microsomes", "setting": "1 µM", "endpoint": "microsomal CLint", "value": "55 µL/min/mg"}
{"SMILES": "Clc1cccc(-c2c(-c3ccccn3)nc3n2CCC3)c1", "assay": "metabolic stability", "system": "rat, hepatocytes", "endpoint": "hepatocyte CLint", "value": "51 µL/min/10⁶ cells"}
{"SMILES": "N#CC1CCCN(c2nc(-c3ccccn3)nc3ccccc23)C1 (stereo not drawn)", "assay": "metabolic stability", "system": "human, liver microsomes", "endpoint": "microsomal CLint", "value": "48 µL/min/mg"}
{"SMILES": "Fc1ccc(Nc2c(-c3ccccn3)nc3ccccn23)nc1", "assay": "metabolic stability", "system": "rat, hepatocytes", "endpoint": "hepatocyte CLint", "value": "18 µL/min/10⁶ cells"}
{"SMILES": "CCOC(=O)C1=C(C)N/C(=C/c2cc(C)n(Cc3ccc(C(F)(F)F)cc3)c2C)C1=O", "assay": "HPLC", "setting": "pH 7.4", "endpoint": "chromatographic logD", "value": 3.5}
{"SMILES": "CN(c1ccc(F)cc1)c1c(-c2ccc(F)cn2)nc2ccccn12", "assay": "metabolic stability", "system": "rat, hepatocytes", "endpoint": "hepatocyte CLint", "value": "> 300 µL/min/10⁶ cells"}
{"SMILES": "c1ccc(-c2nc(NCCn3cnc4ccccc43)c3ccccc3n2)nc1", "assay": "metabolic stability", "system": "human, liver microsomes", "endpoint": "microsomal CLint", "value": "150 µL/min/mg"}
{"SMILES": "COc1ccn2c(Nc3ccccc3F)c(-c3ccncn3)nc2c1", "assay": "metabolic stability", "system": "rat, hepatocytes", "endpoint": "hepatocyte CLint", "value": "170 µL/min/10⁶ cells"}
{"SMILES": "Cc1ccc(C(=O)N(CCCN)[C@@H](c2oc3cc(Cl)ccc3c(=O)c2Cc2ccccc2)C(C)C)cc1", "system": "human, plasma", "setting": "intravenous, 6 mg/m², single dose, patients, infusion", "endpoint": "clearance", "value": "23.6 mL/min"}
{"SMILES": "COc1cccnc1-c1nc2ccccn2c1N(C)c1ccc(F)cc1", "assay": "metabolic stability", "system": "rat, hepatocytes", "endpoint": "hepatocyte CLint", "value": "> 300 µL/min/10⁶ cells"}
{"SMILES": "CS(=O)(=O)CCC#N", "system": "human, plasma", "setting": "oral, 1000 mg, single dose, fasted", "endpoint": "CL/F", "value": "0.014 L/h/kg"}
{"SMILES": "Cn1cnc(-c2nc3ccccn3c2Nc2ccc(F)cc2)c1", "assay": "metabolic stability", "system": "rat, hepatocytes", "endpoint": "hepatocyte CLint", "value": "14 µL/min/10⁶ cells"}
{"SMILES": "NC(=O)C1CCN(c2nc(-c3ccccn3)nc3ccccc23)C1 (stereo not drawn)", "assay": "metabolic stability", "system": "human, liver microsomes", "endpoint": "microsomal CLint", "value": "37 µL/min/mg"}
{"SMILES": "COc1cc(C(=O)NC2CCN(C)CC2)c(F)cc1Nc1ncc(C(F)(F)F)c(Oc2cccc3c2C(=O)N(C)C3)n1", "system": "human, plasma", "setting": "oral, 10 mg, multiple doses, once daily, patients", "endpoint": "CL/F", "value": "20.8 L/h"}
{"SMILES": "COc1ccc(Nc2nc(-c3ccccn3)nc3ccccc23)cc1", "assay": "metabolic stability", "system": "human, liver microsomes", "endpoint": "microsomal CLint", "value": "73 µL/min/mg"}
{"SMILES": "CCOC(=O)C1=C(C)N/C(=C/c2cc(C)n(-c3ccc(N4CCOCC4)cc3)c2C)C1=O", "assay": "HPLC", "setting": "pH 7.4", "endpoint": "chromatographic logD", "value": 2.8}
